The test system of assay [1] is OS-RC-2. The assay can be described thus: Cytotoxicity against human OS-RC2 cells by MTT assay. Format: functional, cell-based. Put shortly:
(§1)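 MTT assay in human tumour lines. IC50 is the compound concentration giving a 50% drop in optical density relative to untreated cells. Values are means of three independent determinations.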
(Formazan colour is commonly taken as a measure of viable cells.)

Assay [2] has as its system CWR22R. The assay can be described thus: Cytotoxicity against human 22Rv1 cells by MTT assay. Format: functional, cell-based. Put shortly: as §1
In assay [3] the test system is MCF7. Put plainly: Cytotoxicity against human MCF7 cells by MTT assay. Format: functional, cell-based. Put shortly:
as §1

Assay [4] deals with 769-P. The assay can be described thus: Cytotoxicity against human 769-P cells by MTT assay. Format: functional, cell-based. Summed up: as §1
The subject of assay [5] is KB. The assay can be described thus: Cytotoxicity against human KB cells by MTT assay. Format: functional, cell-based. Summed up: as §1
The nature of assay [6]: Cytotoxicity against human BCG823 cells by MTT assay. Format: functional, cell-based. Put shortly:
as §1

Assay [7] deals with 786-0. Put plainly: Cytotoxicity against human 786-0 cells by MTT assay. Format: functional, cell-based. Summed up: as §1
The subject of assay [8] is HepG2. The assay can be described thus: Cytotoxicity against human HepG2 cells by MTT assay. Format: functional, cell-based. Put shortly: as §1
The subject of assay [9] is A-375. The assay can be described thus: Cytotoxicity against human A375 cells by MTT assay. Format: functional, cell-based. Summed up: as §1
In assay [10] the test system is HT-29. Put plainly: Cytotoxicity against human HT-29 cells by MTT assay. Format: functional, cell-based. Put shortly:
as §1

Assay [11] deals with Calf thymus DNA. The assay can be described thus: Binding affinity to calf thymus DNA assessed as change in melting temperature at drug/DNA ratio 0.2 at pH 7.4. As to conditions: Bos taurus. Format: nucleic-acid assay. Put shortly: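 Thermal denaturation of calf thymus DNA in PE buffer (1 mM Na₂HPO₄, 0.1 mM EDTA, pH 7.4), drug/DNA ratio 0.2; ΔTm taken as Tm of drug–DNA complex minus Tm of DNA alone.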

19 compounds from ChEMBL document CHEMBL1177786, “Synthesis of novel beta-carbolines with efficient DNA-binding capacity and potent cytotoxicity” (Bioorg Med Chem Lett, 2010) can be followed below.

Where a name gives a salt, the structure may show the parent alone.

Regarding `CCN(CC)CCCCNCc1cc2c3ccccc3n(CCCc3ccccc3)c2cn1`, the IC50 in [1] stood at 27.7 µM; in assay [2] it was 7.6 µM; in [3] it was 9.1 µM; in assay [4], 10.9 µM; in [5] it was 6.1 µM; in assay [6] it was 8.8 µM. In addition, the half-maximal inhibitory concentration (IC50) in assay [7] worked out at 9.2 µM; in assay [8] it was 3.4 µM; in [9] it was 5.8 µM; in [10], 6.4 µM.
Consider `CCN(CC)CCCNCc1cc2c3ccccc3n(Cc3cccc(Cl)c3)c2cn1`, for which the 50% inhibitory concentration (IC50) is 8 µM in [1]; 8.4 µM in assay [2]; 17.4 µM in assay [3]; 14.3 µM in assay [4]; 7.8 µM in [5]; 8.1 µM in [6]. The 50% inhibitory concentration (IC50) in [7] was determined as 13 µM; in assay [8], 11.7 µM; in assay [9] it was 14.7 µM; in assay [10], 9.3 µM.
`CCN(CC)CCNCc1cc2c3ccccc3n(C)c2cn1`: the half-inhibitory concentration (IC50) was over 100 µM in [1]; over 100 µM in [2]; over 100 µM in [3]; over 100 µM in assay [4]; over 100 µM in assay [5]; 75.7 µM in [6]. The concentration for half-maximal inhibition (IC50) in [7] is over 100 µM; in assay [8] it was over 100 µM; in assay [9] it was over 100 µM; in [10], 41.1 µM.
On to `CC(=O)O[C@H]1C(=O)[C@@]2(C)[C@H]([C@H](OC(=O)c3ccccc3)[C@]3(O)C[C@H](OC(=O)[C@H](O)[C@@H](NC(=O)c4ccccc4)c4ccccc4)C(C)=C1C3(C)C)[C@]1(OC(C)=O)CO[C@@H]1C[C@@H]2O` [PACLITAXEL], for which the IC50 in assay [1] is under 0.08 µM; in assay [2], 0.08 µM; in [3], 1.3 µM; in [5], 0.08 µM; in assay [6], 1.5 µM; in assay [7], under 0.08 µM. Moreover, the figures for the half-maximal inhibitory concentration (IC50) in assay [8] and in assay [10] were under 0.08 µM and 0.38 µM, respectively.
As to `CCCCn1c2ccccc2c2cc(CNCCCN(CC)CC)ncc21`, the IC50 turned out to be 35.7 µM in assay [1]; 8.8 µM in assay [2]; 64.2 µM in assay [3]; 2.2 µM in assay [4]; 6.2 µM in [5]; 5.9 µM in [6]. Besides, the half-maximal inhibitory concentration (IC50) in assay [7] came to 19.5 µM; in assay [8], 4.6 µM; in assay [9] it was 44.2 µM; in [10], 2.6 µM. For the same compound, the ΔTm in assay [11] came to 20.6 °C.
On to `CCN(CC)CCNCc1cc2c3ccccc3n(CCCc3ccccc3)c2cn1`, for which the half-inhibitory concentration (IC50) in assay [1] was found to be 43.9 µM; in assay [2] it was 8.2 µM; in assay [3] it was 27.7 µM; in assay [4] it was 7.3 µM; in [5], 9.7 µM; in [6], 14.2 µM. For the same compound, the IC50 is 11.2 µM in [7], 7.2 µM in assay [8], 5.9 µM in assay [9] and 4.2 µM in assay [10].
Take `CCCCn1c2ccccc2c2cc(CNCCN(CC)CC)ncc21`: the half-inhibitory concentration (IC50) was over 100 µM in assay [1]; 25.7 µM in assay [2]; 92.8 µM in [3]; 7.4 µM in assay [4]; 13.7 µM in assay [5]; 20.2 µM in [6]. For the same compound, the IC50 in assay [7] came out at 37.6 µM; in assay [8] it was 10.1 µM; in assay [9], 75.9 µM; in assay [10] it was 7.8 µM.
Turning to `CCN(CC)CCNCc1cc2c3ccccc3n(Cc3ccc(F)cc3)c2cn1`, the IC50 is 93.6 µM in assay [1]; 9 µM in assay [2]; 43.6 µM in assay [3]; 8.8 µM in [4]; 37.1 µM in assay [5]; 10.9 µM in assay [6]. For the same compound, the half-maximal inhibitory concentration (IC50) worked out at 13.1 µM in assay [7], 9.1 µM in assay [8], 35 µM in assay [9] and 36.2 µM in [10].
On to `CCN(CC)CCCNCc1cc2c3ccccc3n(Cc3ccc(F)cc3)c2cn1`, for which the IC50 in assay [1] amounted to 13.6 µM; in assay [2], 3.6 µM; in [3], 31.8 µM; in [4] it was 8.5 µM; in assay [5], 33.1 µM; in assay [6], 2.6 µM. For the same compound, the IC50 in [7] came out at 6.1 µM; in [8], 8 µM; in assay [9] it was 13.7 µM; in [10], 10.2 µM.
For the compound `CCN(CC)CCCCNCc1cc2c3ccccc3n(Cc3ccc(F)cc3)c2cn1`, the IC50 in assay [1] came out at 31.7 µM; in assay [2], 9.6 µM; in assay [3], 20.2 µM; in assay [4], 2.9 µM; in assay [5], 6.5 µM; in assay [6], 9.4 µM. Also, the IC50 came to 5.8 µM in assay [7], 2.5 µM in assay [8], 6.5 µM in assay [9] and 10.1 µM in [10].
Consider `CCN(CC)CCCCNCc1cc2c3ccccc3n(C)c2cn1`, for which the concentration for half-maximal inhibition (IC50) is over 100 µM in assay [1]; over 100 µM in [2]; over 100 µM in assay [3]; over 100 µM in [4]; 70.6 µM in [5]; over 100 µM in [6]. Also, the IC50 in assay [7] was over 100 µM; in assay [8], over 100 µM; in [9], over 100 µM; in [10] it was 33.1 µM.
For the compound `CCCCn1c2ccccc2c2cc(CNCCCCN(CC)CC)ncc21`, the IC50 in [1] came to 71.7 µM; in [2], 13.5 µM; in [3], 23.4 µM; in [4], 8 µM; in [5], 10.2 µM; in [6], 23.4 µM. For the same compound, the IC50 in assay [7] is 14.1 µM; in [8] it was 8 µM; in assay [9] it was 15.2 µM; in assay [10], 27.4 µM.
Consider `CCN(CC)CCCCNCc1cc2c3ccccc3n(Cc3cccc(Cl)c3)c2cn1`, for which the IC50 in assay [1] was 6.7 µM; in [2] it was 8.6 µM; in assay [3], 19.8 µM; in assay [4] it was 8.2 µM; in assay [5], 4.2 µM; in assay [6] it was 9.8 µM. In addition, the IC50 was determined as 19.4 µM in [7], 10.8 µM in assay [8], 12.6 µM in assay [9] and 12.2 µM in assay [10].
In the case of `CCN(CC)CCNCc1cc2c3ccccc3n(Cc3ccccc3)c2cn1`, the IC50 in assay [1] is over 100 µM; in [2] it was 15.9 µM; in assay [3] it was 68.1 µM; in assay [4] it was 2 µM; in assay [5], 8.2 µM; in [6] it was 9.7 µM. Moreover, the IC50 was determined as 14.4 µM in [7], 13.1 µM in [8], 39.1 µM in assay [9] and 5.2 µM in assay [10].
For the compound `CCN(CC)CCCNCc1cc2c3ccccc3n(C)c2cn1`, the IC50 is over 100 µM in assay [1]; over 100 µM in assay [2]; over 100 µM in [3]; over 100 µM in [4]; 59.7 µM in [5]; over 100 µM in assay [6]. For the same compound, the IC50 in [7] is 87.6 µM; in [8], 96.1 µM; in assay [9] it was over 100 µM; in [10], 35.7 µM. For the same compound, the shift in melting temperature (ΔTm) in assay [11] is 24.5 °C.
In the case of `CCN(CC)CCNCc1cc2c3ccccc3n(Cc3cccc(Cl)c3)c2cn1`, the IC50 was 52.3 µM in [1]; 58.5 µM in assay [2]; 42.2 µM in assay [3]; 19.3 µM in assay [4]; 21.6 µM in assay [5]; 37.9 µM in assay [6]. In addition, the IC50 was 47.6 µM in assay [7], 17.7 µM in assay [8], 22.7 µM in assay [9] and 19.7 µM in assay [10].
`COc1cccc2c1C(=O)c1c(O)c3c(c(O)c1C2=O)C[C@@](O)(C(=O)CO)C[C@@H]3O[C@H]1C[C@H](N)[C@H](O)[C@H](C)O1` [DOXORUBICIN HYDROCHLORIDE]: the IC50 is under 1 µM in assay [1]; under 1 µM in assay [2]; 11.5 µM in assay [4]; 0.6 µM in assay [5]; under 1 µM in assay [6]; 3.1 µM in assay [7]. For the same compound, the IC50 in assay [8] worked out at 1 µM; in assay [9], 17.2 µM; in assay [10], 4.2 µM.
As for `CCN(CC)CCCNCc1cc2c3ccccc3n(Cc3ccccc3)c2cn1`, the IC50 stood at 14.5 µM in assay [1]; 7.3 µM in assay [2]; 32.5 µM in assay [3]; 1.5 µM in assay [4]; 4.9 µM in assay [5]; 2.8 µM in assay [6]. Also, the IC50 in assay [7] worked out at 6.4 µM; in [8], 4.4 µM; in assay [9] it was 17.5 µM; in [10], 3.7 µM. Further, in [11], the thermal shift (ΔTm) was 15.6 °C.
On to `CCN(CC)CCCCNCc1cc2c3ccccc3n(Cc3ccccc3)c2cn1`, for which the half-maximal inhibitory concentration (IC50) amounted to 55 µM in assay [1]; 8.9 µM in assay [2]; 13.4 µM in [3]; 31 µM in [4]; 8.2 µM in assay [5]; 29.3 µM in assay [6]. The IC50 was 6.2 µM in [7], 3 µM in assay [8], 16.2 µM in assay [9] and 27 µM in [10].

For orientation: IC50 means the midpoint of a concentration-inhibition curve. Read a high IC50 as a need for much substance. As a reminder, the ΔTm is the change in melting temperature against a reference sample.
